Assay results: article PMC7043261 (Pharmacology Research & Perspectives, 2020)

Key:
[1] = tested on: formalin‐induced pain responses in rats; conditions: ref 34 (Maione et al (2007)); cited from earlier work
[2] = tested on: motor coordination; conditions: ref 17 (Watabiki et al (2017)); cited from earlier work
[3] = tested on: CFA‐induced mechanical allodynia in rats; assay: CFA‐induced inflammatory pain; type: in vivo; conditions: rat, 1 and 4 hours after administration
In short: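 Male Sprague‐Dawley rats received 50% CFA intraplantar (0.1 mL, right hind paw). PWT was measured 5 days later by von Frey up‐down method. The test compound (0.5% HPMC suspension) was dosed orally 1 h before PWT. Naproxen (0.5% methylcellulose) was dosed orally 4 h before PWT. Dosing volume 10 mL/kg. n=9, mean ± SEM; Steel's or Wilcoxon test.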

[4] = tested on: CFA‐induced mechanical allodynia in rats; conditions: cited from earlier work; for mechanical allodynia on CFA‐induced inflammatory pain: rats
[5] = tested on: catalepsy; conditions: ref 13 (Ahn et al (2011)); cited from earlier work
[6] = target: 5-HT2B (h) (Homo sapiens, UniProt P41595); assay: Cerep BioPrint profiling and follow-up IC50; type: binding
Chain of 5-HT2B (h) (P41595 whole entry): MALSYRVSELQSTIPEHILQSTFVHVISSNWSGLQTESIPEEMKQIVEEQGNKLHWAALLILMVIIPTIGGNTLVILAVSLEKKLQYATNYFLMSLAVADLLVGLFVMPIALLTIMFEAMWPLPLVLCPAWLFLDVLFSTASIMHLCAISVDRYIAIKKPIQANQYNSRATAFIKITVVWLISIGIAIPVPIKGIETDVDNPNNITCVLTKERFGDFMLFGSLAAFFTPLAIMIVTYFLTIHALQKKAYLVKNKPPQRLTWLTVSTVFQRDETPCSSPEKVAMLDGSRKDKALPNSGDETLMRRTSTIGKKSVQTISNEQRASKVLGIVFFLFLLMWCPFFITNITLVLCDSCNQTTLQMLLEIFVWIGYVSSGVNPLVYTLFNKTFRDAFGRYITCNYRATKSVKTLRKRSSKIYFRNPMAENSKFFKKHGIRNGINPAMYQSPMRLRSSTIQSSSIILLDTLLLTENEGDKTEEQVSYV

[7] = Pharmacokinetic study in rats; type: in vivo; conditions: male, Sprague-Dawley, rat, plasma
In short: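 Male Sprague‐Dawley rats. IV dose: 1 mg/kg in 40% dimethylacetamide/40% PEG400/20% water (1 mL/kg). Oral doses: 0.3, 1, 3 mg/kg as 0.5% HPMC suspension. Serial plasma was obtained by centrifugation (2,150g, 15 min, 4°C), extracted with ethyl acetate by supported‐liquid extraction, and reconstituted in 45% acetonitrile/55% 10 mmol/L ammonium acetate. Analysis by LC‐MS/MS; noncompartmental parameters.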

[8] = target: T1, human FAAH (Homo sapiens, UniProt O00519); assay: FAAH inhibition, human microsomes; type: biochemical
T1 sequence (O00519 1-579): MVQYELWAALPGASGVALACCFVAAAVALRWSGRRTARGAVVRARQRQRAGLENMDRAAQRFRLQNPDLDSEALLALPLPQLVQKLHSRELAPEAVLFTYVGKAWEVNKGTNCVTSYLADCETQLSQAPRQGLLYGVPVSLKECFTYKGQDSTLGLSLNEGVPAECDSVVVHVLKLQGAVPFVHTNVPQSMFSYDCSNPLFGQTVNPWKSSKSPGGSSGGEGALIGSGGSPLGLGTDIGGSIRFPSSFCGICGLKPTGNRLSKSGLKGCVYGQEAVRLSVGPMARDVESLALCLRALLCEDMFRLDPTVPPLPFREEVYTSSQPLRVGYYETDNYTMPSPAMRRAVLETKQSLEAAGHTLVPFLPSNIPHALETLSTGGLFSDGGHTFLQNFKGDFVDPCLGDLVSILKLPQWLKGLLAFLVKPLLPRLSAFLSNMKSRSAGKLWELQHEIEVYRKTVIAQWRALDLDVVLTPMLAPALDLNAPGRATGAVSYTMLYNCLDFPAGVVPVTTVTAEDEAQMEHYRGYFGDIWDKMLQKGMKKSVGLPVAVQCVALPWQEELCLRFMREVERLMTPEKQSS

[9] = target: T2, human monoacylglycerol lipase (MAGL) (Homo sapiens, UniProt Q99685); assay: MAGL inhibitor screening assay kit; type: biochemical; conditions: 30 μmol/L
T2 sequence (Q99685 1-303): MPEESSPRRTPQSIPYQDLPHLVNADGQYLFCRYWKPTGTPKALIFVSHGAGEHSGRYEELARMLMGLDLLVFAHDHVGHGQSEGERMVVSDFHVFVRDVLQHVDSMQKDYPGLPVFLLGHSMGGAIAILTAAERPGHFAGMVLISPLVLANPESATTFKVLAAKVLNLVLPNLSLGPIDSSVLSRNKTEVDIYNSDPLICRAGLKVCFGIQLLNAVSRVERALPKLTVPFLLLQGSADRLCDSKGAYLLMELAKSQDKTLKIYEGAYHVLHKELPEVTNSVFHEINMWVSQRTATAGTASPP

[10] = tested on: motor coordination in rats; assay: Motor coordination; type: in vivo; conditions: rat, p.o., cut‐off 200 s
In short: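 Male Sprague‐Dawley rats were trained at 20 rpm on 2 consecutive days, up to five trials, until they walked ≥200 s. They were retrained in two sessions on test day; rats reaching the criterion once were used. Time on the rod (cut‐off 200 s) was recorded 1 h after the oral test compound or 2 h after pregabalin. n=10, mean ± SEM; Steel's test.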

[11] = target: PAF (h) (Homo sapiens, UniProt P25105); assay: Cerep BioPrint profiling and follow-up IC50; type: binding
Chain of PAF (h) (P25105 whole entry): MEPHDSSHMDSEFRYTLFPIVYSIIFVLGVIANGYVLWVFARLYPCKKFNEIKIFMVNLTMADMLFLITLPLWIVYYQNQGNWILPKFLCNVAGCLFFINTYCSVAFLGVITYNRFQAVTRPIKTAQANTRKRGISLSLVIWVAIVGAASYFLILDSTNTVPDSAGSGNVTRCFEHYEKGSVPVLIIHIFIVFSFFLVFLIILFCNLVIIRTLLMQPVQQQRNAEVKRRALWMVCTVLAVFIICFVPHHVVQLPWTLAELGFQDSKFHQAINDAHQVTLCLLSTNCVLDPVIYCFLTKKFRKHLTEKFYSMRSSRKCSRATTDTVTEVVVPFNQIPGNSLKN

[12] = tested on: AEA concentrations in rat brain; assay: AEA concentrations in rat brain; type: in vivo
[13] = tested on: CCI‐induced mechanical allodynia in rats; assay: CCI‐induced neuropathic pain; type: in vivo; conditions: rat, 4 hours
In short: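 Male Sprague‐Dawley rats. Under anesthesia, the left sciatic nerve was loosely tied with four ligatures at 1 mm intervals; in shams the right nerve was exposed but not ligated. On day 14 after surgery, the test compound (0.5% HPMC suspension) or pregabalin (saline) was given orally at 10 mL/kg 4 h before PWT. PWT was measured by von Frey up‐down method. n=8, mean ± SEM; Steel's or Wilcoxon test.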

[14] = tested on: catalepsy in rats; assay: Catalepsy; type: in vivo; conditions: rat, cut‐off 90 s
[15] = tested on: formalin‐induced pain responses in rats; assay: Formalin test; type: in vivo; conditions: rat; for formalin‐induced pain responses, late phase: 10 to 45 minutes; for formalin‐induced pain responses, early phase: 0 to 10 minutes
In short: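 Male Wistar rats received oral dosing 1 h before injection: test compound in 0.5% HPMC or pregabalin in saline, 10 mL/kg. Then 0.5% formalin (50 µL) was injected into the left hind‐paw plantar surface. Flinching, licking and biting time was scored manually over 45 min: early phase 0–10 min, late phase 10–45 min. n=6, mean ± SEM; Dunnett's or Student's t‐test.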

[16] = target: T3, rat FAAH (Rattus norvegicus, UniProt P97612); assay: FAAH inhibition, rat brain microsomes, AAMCA fluorescence, IC50; type: biochemical
T3 sequence (P97612 1-579): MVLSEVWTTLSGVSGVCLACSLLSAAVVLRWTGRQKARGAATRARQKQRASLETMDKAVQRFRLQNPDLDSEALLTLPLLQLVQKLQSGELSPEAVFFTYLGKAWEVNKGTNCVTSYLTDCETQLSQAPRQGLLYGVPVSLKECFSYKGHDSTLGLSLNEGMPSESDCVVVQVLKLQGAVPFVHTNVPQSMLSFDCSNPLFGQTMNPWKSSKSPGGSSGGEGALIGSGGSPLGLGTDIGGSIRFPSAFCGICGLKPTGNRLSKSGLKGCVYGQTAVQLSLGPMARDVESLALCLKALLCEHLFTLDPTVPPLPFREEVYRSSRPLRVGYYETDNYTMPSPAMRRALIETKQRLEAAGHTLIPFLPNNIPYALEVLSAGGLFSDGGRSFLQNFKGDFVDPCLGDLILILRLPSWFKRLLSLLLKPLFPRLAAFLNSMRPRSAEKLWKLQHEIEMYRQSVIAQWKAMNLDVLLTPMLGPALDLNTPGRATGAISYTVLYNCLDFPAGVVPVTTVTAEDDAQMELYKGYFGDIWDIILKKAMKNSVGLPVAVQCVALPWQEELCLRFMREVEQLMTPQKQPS

[17] = tested on: spinal nerve ligation‐induced mechanical allodynia; conditions: rats; single systemic administration; cited from earlier work
[18] = tested on: partial sciatic nerve ligation‐induced mechanical allodynia; conditions: rats; cited from earlier work
[19] = 30 mg/kg p.o. 1 hour before formalin

In the case of `CCCCC/C=C\C/C=C\C/C=C\C/C=C\CCCC(=O)NCCc1c[nH]c2ccc(O)cc12` [AA‐5‐HT, N‐arachidonoyl‐serotonin], the “formalin‐induced pain responses” value [1] is listed as “significantly decreased formalin‐induced pain responses only in the late phase”.
For `O=C(Nc1ccccc1)C1CCN(C(=O)Oc2cccnc2)CC1` [ASP8477, 3‐pyridyl 4‐(phenylcarbamoyl)piperidine‐1‐carboxylate], the “effect on motor coordination” value [2] is listed as “did not affect motor coordination up to 30 mg/kg”.
In the case of `COc1ccc2cc([C@H](C)C(=O)O)ccc2c1` [Naproxen, (S)‐(+)‐6‐methoxy‐α‐methyl‐2‐naphthaleneacetic acid, reference compound], the “mechanical allodynia (PWT), CFA‐induced inflammatory pain” value ([3]; 15 mg/kg p.o.) is reported as “significantly suppressed”.
In the case of `O=C(Nc1cccnc1)N1CCC(Cc2cccc(Oc3ccc(C(F)(F)F)cn3)c2)CC1` [PF‐3845, N‐3‐pyridinyl‐4‐[[3‐[[5‐(trifluoromethyl)‐2‐pyridinyl]oxy]phenyl]methyl]‐1‐piperidinecarboxamide], the “mechanical allodynia on CFA‐induced inflammatory pain” value [4] is given as “improved mechanical allodynia”.
In the case of `O=C(Nc1cccnn1)N1CCC(=Cc2cccc(Oc3ccc(C(F)(F)F)cn3)c2)CC1` [PF‐04457845, N‐pyridazin‐3‐yl‐4‐(3‐{[5‐(trifluoromethyl)pyridin‐2‐yl]oxy}benzylidene)piperidine‐1‐carboxamide], the effects on catalepsy [5] is listed as “no effects on catalepsy up to 100‐fold higher dose”, the “mechanical allodynia on CFA‐induced inflammatory pain” value [4] is listed as “improved mechanical allodynia” and the “minimum effective dose in CFA‐induced inflammatory pain” value ([4]; ref 13 (Ahn et al (2011))) is listed as 0.1 mg/kg.
With `O=C(Nc1cccnn1)N1CCN([C@@H]2CCOc3cc(C(F)(F)F)ccc32)CC1` [PKM‐833, (R)‐N‐(pyridazin‐3‐yl)‐4‐(7‐(trifluoromethyl)chroman‐4‐yl)piperazine‐1‐carboxamide] the IC50 [6] was 6.4 µM, the half-life ([7]; iv, 1 mg/kg) was 348 min and the bioavailability ([7]; po) was 41 to 91%. The IC50 [8] was 8.8 ± 3 nM, the “selectivity against other molecular targets” value ([8]; FAAH versus 137 other molecular targets) was “more than 200 fold” and the “inhibition of human MAGL” value [9] was “did not inhibit”. The “Duration (s) on rotarod” value ([10]; 10 mg/kg, 1 h) was 200 ± 0 s, the “Duration (s) on rotarod” value ([10]; 30 mg/kg, 1 h) was 195 ± 6 s and the IC50 [11] was 2300 nM. The “AEA concentrations in rat brain, time course” value ([12]; 1 mg/kg p.o., 1 to 48 hours before decapitation) was “significantly elevated for 8 hours but not at 24 and 48 hours”, the “AEA concentrations in rat brain, dose dependence” value ([12]; 0.3‐3 mg/kg p.o., 1 hour before decapitation) was “significant effects at doses of 1 and 3 mg/kg” and the “mechanical allodynia (PWT), CCI‐induced neuropathic pain” value ([13]; PKM‐833 30 mg/kg p.o. (3‐30 mg/kg tested)) was “did not attenuate”. The “mechanical allodynia (PWT), CFA‐induced inflammatory pain” value ([3]; 0.3 to 3 mg/kg p.o.) was “significantly suppressed”, the “Duration (s), catalepsy” value ([14]; 10 mg/kg, p.o., 1 h) was 0.5 ± 0.1 s and the “Duration (s), catalepsy” value ([14]; 10 mg/kg, p.o., 4 h) was 3.7 ± 1.9 s. For the same compound, the “Duration (s), catalepsy” value ([14]; 30 mg/kg, p.o., 1 h) was 0.8 ± 0.2 s, the “Duration (s), catalepsy” value ([14]; 30 mg/kg, p.o., 4 h) was 1.0 ± 0.3 s and the “formalin‐induced pain responses, late phase” value ([15]; 3 mg/kg p.o. 1 hour before formalin) was “significantly reduced”. For the same compound, the “formalin‐induced pain responses, early phase” value ([15]; 0.3‐3 mg/kg p.o. 1 hour before formalin) was “Neither PKM‐833 nor pregabalin changed” and the IC50 [16] was 10 ± 3 nM.
For `CC(C)C[C@H](CN)CC(=O)O` [Pregabalin, 3(S)‐(aminomethyl)‐5‐methylhexanoic acid, reference compound], the “Duration (s) on rotarod” value ([10]; 10 mg/kg, 2 h) was 199 ± 1 s, the “Duration (s) on rotarod” value ([10]; 30 mg/kg, 2 h) was 167 ± 14 s and the “mechanical allodynia (PWT), CCI‐induced neuropathic pain” value ([13]; pregabalin 30 mg/kg p.o.) was “significantly antagonized”. For the same compound, the “formalin‐induced pain responses, early phase” value [15, 19] was “Neither PKM‐833 nor pregabalin changed” and the “formalin‐induced pain responses, late phase” value [15, 19] was “significantly reduced”.
For `NC(=O)c1cccc(-c2cccc(OC(=O)NC3CCCCC3)c2)c1` [URB597, (3'‐(aminocarbonyl)[1,1'‐biphenyl]‐3‐yl)‐cyclohexylcarbamate], the “spinal nerve ligation‐induced mechanical allodynia” value [17] is given as “improved” and the “partial sciatic nerve ligation‐induced mechanical allodynia” value [18] is given as “had no improvement”.
In the case of `CS(=O)(=O)O.Cc1c(C(=O)c2cccc3ccccc23)c2cccc3c2n1[C@H](CN1CCOCC1)CO3` [WIN 55,212‐2, (R)‐(+)‐(2,3; dihydro‐5‐methyl‐3‐(4‐morpholinylmethyl)pyrrolo[1.2.3‐de]‐1,4‐benzoxazin‐6‐yl)‐1‐naphthalenylmethanone mesylate, reference compound], the “Duration (s), catalepsy” value ([14]; 3 mg/kg, s.c., 1 h) is reported as 13 ± 2 s and the “Duration (s), catalepsy” value ([14]; 3 mg/kg, s.c., 4 h) is reported as 77 ± 7 s.
